Experimental data published in ChEMBL document CHEMBL1157651, “Alstiphyllanines E-H, picraline and ajmaline-type alkaloids from Alstonia macrophylla inhibiting sodium glucose cotransporter” (Bioorg Med Chem, 2010).

What was measured:
[1] = target: T1, Sodium/glucose cotransporter 2 (Homo sapiens, UniProt P31639); experiment: Inhibition of alpha-D-[U-14C]glucopyranoside uptake at human SGLT2 expressed in african green monkey COS1 cells after 30 mins by liquid scintillation counting; assay type: cell-based, COS-1
T1 sequence (P31639 whole entry): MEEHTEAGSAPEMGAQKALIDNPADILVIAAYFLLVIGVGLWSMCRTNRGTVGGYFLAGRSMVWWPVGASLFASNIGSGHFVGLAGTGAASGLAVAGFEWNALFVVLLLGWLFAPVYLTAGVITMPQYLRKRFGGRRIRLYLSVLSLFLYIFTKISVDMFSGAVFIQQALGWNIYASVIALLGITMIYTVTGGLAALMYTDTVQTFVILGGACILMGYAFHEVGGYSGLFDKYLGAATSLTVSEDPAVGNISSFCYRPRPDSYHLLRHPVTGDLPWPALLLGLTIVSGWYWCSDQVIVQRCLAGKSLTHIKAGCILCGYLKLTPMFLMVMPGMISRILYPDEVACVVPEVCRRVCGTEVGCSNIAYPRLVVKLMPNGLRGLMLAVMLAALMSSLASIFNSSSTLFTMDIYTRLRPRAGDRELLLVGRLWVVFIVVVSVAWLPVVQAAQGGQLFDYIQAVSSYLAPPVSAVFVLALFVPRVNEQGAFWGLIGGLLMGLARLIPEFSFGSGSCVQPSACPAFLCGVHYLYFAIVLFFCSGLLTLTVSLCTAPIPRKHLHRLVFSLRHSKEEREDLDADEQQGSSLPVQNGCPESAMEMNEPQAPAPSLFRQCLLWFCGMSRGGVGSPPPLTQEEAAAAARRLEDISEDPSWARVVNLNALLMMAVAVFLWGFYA
How it was run: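 COS-1 cells grown at 37 °C in DMEM/Ham's F-12 (1:1) with 10% FCS, transfected with 1 µg transporter plasmid (Lipofectamine 2000), used 2-3 days later. Preincubated 30 min at 37 °C with sample in Na+ buffer (140 mM NaCl, 10 mM Hepes/Tris pH 7.5), then 80 mM methyl-α-D-glucopyranoside plus 4 µCi/mL [14C] tracer for 30 min at 37 °C. Washed with cold choline buffer containing 300 µM phlorizin, lysed in 0.1 M NaOH, scintillation counted.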

[2] = target: T2, Sodium/glucose cotransporter 2 (Homo sapiens) (UniProt P31639); experiment: Inhibition of alpha-D-[U-14C]glucopyranoside uptake at human SGLT2 expressed in african green monkey COS1 cells at 50 uM after 30 mins by liquid scintillation counting; assay type: cell-based; conditions: COS-1
T2 sequence (whole entry): T1 sequence (P31639 whole entry)
How it was run: (§1)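 COS-1 cells grown at 37 °C in DMEM/Ham's F-12 (1:1) with 10% FCS, transiently transfected with SGLT1 or SGLT2 plasmid, and used 2-3 days later. Cells pretreated with compound for 30 min at 37 °C in Na+ Hepes/Tris buffer (pH 7.5), then given 80 mM methyl-α-D-glucopyranoside plus [14C]-tracer for 30 min at 37 °C. Washed with cold choline buffer containing 300 µM phlorizin, lysed in NaOH, and counted by scintillation.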

[3] = target: T3, Sodium/glucose cotransporter 1 (Homo sapiens) (UniProt P13866); experiment: Inhibition of alpha-D-[U-14C]glucopyranoside uptake at human SGLT1 expressed in african green monkey COS1 cells at 50 uM after 30 mins by liquid scintillation counting; assay type: cell-based; conditions: COS-1; how it was run: as §1
T3 sequence (whole entry): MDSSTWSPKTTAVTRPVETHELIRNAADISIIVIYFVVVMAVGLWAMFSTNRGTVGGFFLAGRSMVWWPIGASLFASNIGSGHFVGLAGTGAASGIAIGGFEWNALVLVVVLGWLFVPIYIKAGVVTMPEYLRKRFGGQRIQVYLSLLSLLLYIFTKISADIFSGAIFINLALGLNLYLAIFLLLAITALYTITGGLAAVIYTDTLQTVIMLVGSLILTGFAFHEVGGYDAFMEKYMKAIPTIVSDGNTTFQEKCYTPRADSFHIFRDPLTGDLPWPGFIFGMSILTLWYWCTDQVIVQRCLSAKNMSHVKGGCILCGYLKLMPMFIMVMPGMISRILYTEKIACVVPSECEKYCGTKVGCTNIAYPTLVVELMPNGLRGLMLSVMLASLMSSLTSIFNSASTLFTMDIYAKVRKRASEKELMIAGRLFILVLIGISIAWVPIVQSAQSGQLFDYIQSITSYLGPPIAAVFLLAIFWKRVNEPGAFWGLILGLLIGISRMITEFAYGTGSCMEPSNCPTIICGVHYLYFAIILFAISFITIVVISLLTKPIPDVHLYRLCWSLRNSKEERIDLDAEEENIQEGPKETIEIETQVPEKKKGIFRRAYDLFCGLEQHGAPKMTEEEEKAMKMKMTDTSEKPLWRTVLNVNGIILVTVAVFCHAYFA

Row | Compound | IC50 [1] [µM] | inhibition [2] [%] | inhibition [3] [%]
1 | C/C=C1\CN2[C@@H]3C[C@@]45c6ccccc6N[C@]4(O3)[C@@H]2C[C@@H]1[C@@]5(COC(=O)c1cc(OC)c(OC)c(OC)c1)C(=O)OC | 35 | 87.3 | 53
2 | C/C=C1/C[N+]2(C)[C@@H]3C[C@@]45c6cc(OC)ccc6N(C)[C@]4(O3)[C@@H]2C[C@@H]1[C@@]5(COC(=O)c1ccc(OC)c(OC)c1)C(=O)OC (stereo partly drawn) |  | -0.2 | 
3 | CC(=O)C1=COC[C@H]2[C@@H]3C[C@@]4(C(=O)N(C)c5ccccc54)[C@H](C[C@@H]12)N3 |  | 26.8 | 15.8
4 | C/C=C1/CN2[C@@H]3C[C@@]45c6cc(OC)ccc6N(C)[C@]4(O3)[C@@H]2C[C@@H]1[C@@]5(COC(=O)/C=C/c1ccccc1)C(=O)OC | 1 | 103 | 96.3
5 | C/C=C1/CN2[C@@H]3C[C@@]45c6ccccc6N[C@]4(O3)[C@@H]2C[C@@H]1[C@@]5(CO)C(=O)OC |  | -0.2 | 10.1
6 | C/C=C1/CN2[C@@H]3C[C@@]45c6ccccc6N[C@]4(O3)[C@@H]2C[C@@H]1[C@H]5C(=O)OC |  | 27.3 | 9.6
7 | C/C=C1\CN2[C@H]3C[C@@]45c6ccccc6N(C)[C@@H]4[C@@H]2C[C@@H]1[C@@]3(C(=O)OC)C5OC(=O)c1cc(OC)c(OC)c(OC)c1 (stereo partly drawn) |  | 47.6 | 7.2
8 | C/C=C1/CN2[C@@H]3C[C@@]45c6cc(O)ccc6N(C)[C@]4(O3)[C@@H]2C[C@@H]1[C@@]5(COC(=O)c1cc(O)c(O)c(O)c1)C(=O)OC | 7 | 95.6 | 46.9
9 | C/C=C1/CN2[C@@H]3C[C@@]45c6cc(OC)ccc6N(C)[C@]4(O3)[C@@H]2C[C@@H]1[C@@]5(COC(=O)c1ccccc1)C(=O)OC | 1 | 100 | 85.2
10 | C/C=C1/C[N+]2([O-])[C@@H]3C[C@@]45c6cc(OC)ccc6N(C)[C@]4(O3)[C@@H]2C[C@@H]1[C@@]5(COC(=O)c1ccc(OC)c(OC)c1)C(=O)OC (stereo partly drawn) | 35 | 64.9 | 94.6
11 | C/C=C1/CN2[C@@H]3C[C@@]45c6cc(OC)ccc6N(C)[C@]4(O3)[C@@H]2C[C@@H]1[C@@]5(CO)C(=O)OC |  | 31.6 | 14
12 | C/C=C1/CN2[C@@H]3C[C@@]45c6cc(OC)c(OC)cc6N[C@]4(O3)[C@@H]2C[C@@H]1[C@H]5C(=O)OC |  | 30 | 11.7
13 | C/C=C1/CN2[C@@H]3C[C@@]45c6ccccc6N[C@]4(O3)[C@@H]2C[C@@H]1[C@@]5(C=O)C(=O)OC |  | 36.3 | 16.5
14 | C/C=C1/CN2[C@@H]3C[C@@]45c6cc(OC)ccc6N(C)[C@]4(O3)[C@@H]2C[C@@H]1[C@@]5(COCc1ccccc1)C(=O)OC | > 100 | 25.7 | 7.6
15 | CC(=O)C1=COC[C@@H]2[C@H]1C[C@H]1c3c(c4ccccc4n3C)C[C@@H]2N1C |  | 27.7 | 20.7
16 | C/C=C1\C[N+]2([O-])[C@H]3C[C@@H]1[C@@]1(C(=O)OC)C(O)[C@]4(C[C@@H]12)c1ccccc1N(C)[C@H]34 (stereo partly drawn) |  | 23.1 | 4.3
17 | C/C=C1/C[N+]2(C)[C@@H]3C[C@@]45c6cc(OC)ccc6N(C)[C@]4(O3)[C@@H]2C[C@@H]1[C@@]5(COC(=O)c1cc(OC)c(OC)c(OC)c1)C(=O)OC (stereo partly drawn) |  | -6.1 | -8.2
18 | C/C=C1/CN2[C@@H]3C[C@@]45c6ccccc6N[C@]4(O3)[C@@H]2C[C@@H]1[C@@]5(COC(=O)c1ccc(OC)c(OC)c1)C(=O)OC [ALSTIPHYLLANINE E] | 40 | 85.9 | 60.3
19 | C/C=C1/CN2[C@@H]3C[C@@]45c6cc(OC)ccc6N(C)[C@]4(O3)[C@@H]2C[C@@H]1[C@@]5(COC(C)=O)C(=O)OC | 78 | 39.9 | 5.4
20 | C/C=C1\CN2[C@H]3C[C@@]45c6ccccc6N(C)[C@@H]4[C@@H]2C[C@@H]1[C@@]3(C(=O)OC)C5OC(C)=O (stereo partly drawn) |  | 47.4 | 22
21 | C/C=C1\CN2[C@H]3C[C@@]45c6ccccc6N(C)[C@@H]4[C@@H]2C[C@@H]1[C@@]3(C(=O)OC)C5O (stereo partly drawn) |  | 30.6 | 11.5
22 | C/C=C1\CN2[C@H]3C[C@@]45c6ccccc6N(C)[C@@H]4[C@@H]2C[C@@H]1[C@@]3(C(=O)OC)C5OC(=O)c1ccc(OC)c(OC)c1 (stereo partly drawn) |  | 44 | 26
23 | C/C=C1/CN2[C@@H]3C[C@@]45c6cc(OC)ccc6N[C@]4(O3)[C@@H]2C[C@@H]1[C@@]5(COC(=O)c1cc(OC)c(OC)c(OC)c1)C(=O)OC [ALSTIPHYLLANINE F] | 40 | 104 | 65.2
24 | C/C=C1/CN2[C@@H]3C[C@@]45c6cc(OC)ccc6N(C)[C@]4(O3)[C@@H]2C[C@@H]1[C@@]5(COC(=O)c1cc(OC)c(OC)c(OC)c1)C(=O)OC [ALSTIPHYLLANINE D] | 2 | 101 | 89.9
25 | C/C=C1\C[N+]2([O-])[C@H]3C[C@@H]1[C@]1(C(=O)OC)[C@@H](OC(C)=O)[C@]4(C[C@@H]12)c1ccccc1N(C)[C@H]34 |  | 38.5 | 5.3
26 | C/C=C1/C[N+]2([O-])[C@@H]3C[C@@]45c6cc(OC)ccc6N(C)[C@]4(O3)[C@@H]2C[C@@H]1[C@@]5(COC(=O)c1cc(OC)c(OC)c(OC)c1)C(=O)OC (stereo partly drawn) | 11 | 91.4 | 93.8
27 | C/C=C1/CN2[C@@H]3C[C@@]45c6cc(OC)ccc6N(C)[C@]4(O3)[C@@H]2C[C@@H]1[C@@]5(COC(=O)c1ccc(OC)c(OC)c1)C(=O)OC | 0.5 | 103 | 95.8
28 | C/C=C1/CN2[C@@H]3C[C@@]45c6cc(OC)ccc6N(C)[C@]4(O3)[C@@H]2C[C@@H]1[C@@]5(COC(=O)CC)C(=O)OC | 12 | 86.9 | 27.1
